{
  "source": "ChEMBL document CHEMBL4043093",
  "about": "“2-Oxo-3, 4-dihydropyrimido[4, 5-d]pyrimidinyl derivatives as new irreversible pan fibroblast growth factor receptor (FGFR) inhibitors” (Eur J Med Chem, 2017)",
  "key": {"[1]": {"target": "Phosphatidylinositol 4,5-bisphosphate 3-kinase catalytic subunit alpha isoform (Homo sapiens) (UniProt P42336)", "assay": "Inhibition of wild-type human partial length PIK3CA (R108 to N1068 residues) expressed in HEK293 cells assessed as residual activity at 1000 nM after 30 mins by Kinomescan method relative to control", "assay_type": "cell-based"}, "[2]": {"target": "Serine/threonine-protein kinase Nek11 (Homo sapiens) (UniProt Q8NG66)", "sequence (Q8NG66 whole entry, the tested form may be a part)": "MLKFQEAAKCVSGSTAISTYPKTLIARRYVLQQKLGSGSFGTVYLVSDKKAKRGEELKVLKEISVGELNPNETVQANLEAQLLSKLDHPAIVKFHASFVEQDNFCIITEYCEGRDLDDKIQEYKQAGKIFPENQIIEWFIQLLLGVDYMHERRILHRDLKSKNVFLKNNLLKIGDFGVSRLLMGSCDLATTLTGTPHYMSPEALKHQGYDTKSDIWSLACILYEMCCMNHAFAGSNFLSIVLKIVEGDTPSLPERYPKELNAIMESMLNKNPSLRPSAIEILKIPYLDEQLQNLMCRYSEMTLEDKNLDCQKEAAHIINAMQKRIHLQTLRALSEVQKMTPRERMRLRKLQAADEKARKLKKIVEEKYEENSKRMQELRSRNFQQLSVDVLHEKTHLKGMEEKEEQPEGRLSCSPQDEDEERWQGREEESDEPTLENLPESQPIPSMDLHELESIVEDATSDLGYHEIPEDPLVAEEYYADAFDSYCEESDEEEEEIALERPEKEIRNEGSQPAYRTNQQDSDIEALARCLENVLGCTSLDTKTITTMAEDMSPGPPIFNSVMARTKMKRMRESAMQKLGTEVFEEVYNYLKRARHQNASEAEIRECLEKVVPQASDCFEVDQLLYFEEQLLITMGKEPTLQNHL", "assay": "Inhibition of wild-type human partial length NEK11 (M1 to E313 residues) expressed in HEK293 cells assessed as residual activity at 1000 nM after 30 mins by Kinomescan method relative to control", "assay_type": "cell-based"}, "[3]": {"target": "Serine/threonine-protein kinase LATS2 (Homo sapiens) (UniProt Q9NRM7)", "assay": "Inhibition of wild-type human partial length LATS2 (Q641 to V1088 residues) expressed in HEK293 cells assessed as residual activity at 1000 nM after 30 mins by Kinomescan method relative to control", "assay_type": "cell-based"}, "[4]": {"target": "Activin receptor type-2A (Homo sapiens) (UniProt P27037)", "assay": "Inhibition of wild-type human ACVR2A (V171 to T499 residues) expressed in Escherichia coli BL21 assessed as residual activity at 1000 nM after 30 mins by Kinomescan method relative to control", "procedure,_shortened": "(§1)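 Single-point screen at a fixed 1 µM, run within a 456-kinase DiscoveRx KINOMEscan panel. Each kinase's read-out is Percent Control, i.e. signal relative to a control without compound. Hits were scored by a Percent Control < 35 cut-off, and an S(35) selectivity score was calculated across the non-mutant kinases.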"}, "[5]": {"target": "Serine/threonine-protein kinase PLK2 (Homo sapiens) (UniProt Q9NYY3)", "assay": "Inhibition of wild-type human partial length PLK2 (H58 to F354 residues) expressed in HEK293 cells assessed as residual activity at 1000 nM after 30 mins by Kinomescan method relative to control", "assay_type": "cell-based"}, "[6]": {"target": "Ribosomal protein S6 kinase alpha-1 (Homo sapiens) (UniProt Q15418)", "assay": "Inhibition of wild-type human partial length C-terminal RSK1 kinase domain 2 (P360 to L681 residues) expressed in Escherichia coli BL21 assessed as residual activity at 1000 nM after 30 mins by Kinomescan method relative to control"}, "[7]": {"target": "Inhibitor of nuclear factor kappa-B kinase subunit beta (Homo sapiens) (UniProt O14920)", "sequence (O14920 whole entry, the tested form may be a part)": "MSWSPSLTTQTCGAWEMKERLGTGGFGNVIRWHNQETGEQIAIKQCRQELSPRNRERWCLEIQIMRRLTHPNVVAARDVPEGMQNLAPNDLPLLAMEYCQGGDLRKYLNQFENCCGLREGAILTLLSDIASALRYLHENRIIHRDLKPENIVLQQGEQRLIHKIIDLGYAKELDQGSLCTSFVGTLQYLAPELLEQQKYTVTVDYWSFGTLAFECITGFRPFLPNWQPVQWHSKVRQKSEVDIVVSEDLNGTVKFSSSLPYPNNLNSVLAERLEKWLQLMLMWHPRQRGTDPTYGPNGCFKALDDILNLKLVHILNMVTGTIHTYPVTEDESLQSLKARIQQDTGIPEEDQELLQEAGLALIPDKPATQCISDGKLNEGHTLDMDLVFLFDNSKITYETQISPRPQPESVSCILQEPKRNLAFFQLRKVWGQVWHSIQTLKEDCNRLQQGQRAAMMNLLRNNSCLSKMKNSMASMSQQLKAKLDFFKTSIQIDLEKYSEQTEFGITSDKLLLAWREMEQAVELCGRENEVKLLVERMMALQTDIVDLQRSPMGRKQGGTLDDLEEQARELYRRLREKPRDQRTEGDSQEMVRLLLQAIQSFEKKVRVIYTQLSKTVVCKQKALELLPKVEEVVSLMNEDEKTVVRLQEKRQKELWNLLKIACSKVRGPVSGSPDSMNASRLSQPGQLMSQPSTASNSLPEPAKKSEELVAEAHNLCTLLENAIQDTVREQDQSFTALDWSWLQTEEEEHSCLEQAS", "assay": "Inhibition of wild-type human full length IKK-beta (M1 to S756 residues) expressed in HEK293 cells assessed as residual activity at 1000 nM after 30 mins by Kinomescan method relative to control", "assay_type": "cell-based", "procedure,_shortened": "(§2)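 Single-concentration screen at 1 µM across a 456-kinase KINOMEscan panel. The read-out is Percent Control for each kinase.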"}, "[8]": {"target": "Macrophage colony-stimulating factor 1 receptor (Homo sapiens) (UniProt P07333)", "sequence (P07333 whole entry, the tested form may be a part)": "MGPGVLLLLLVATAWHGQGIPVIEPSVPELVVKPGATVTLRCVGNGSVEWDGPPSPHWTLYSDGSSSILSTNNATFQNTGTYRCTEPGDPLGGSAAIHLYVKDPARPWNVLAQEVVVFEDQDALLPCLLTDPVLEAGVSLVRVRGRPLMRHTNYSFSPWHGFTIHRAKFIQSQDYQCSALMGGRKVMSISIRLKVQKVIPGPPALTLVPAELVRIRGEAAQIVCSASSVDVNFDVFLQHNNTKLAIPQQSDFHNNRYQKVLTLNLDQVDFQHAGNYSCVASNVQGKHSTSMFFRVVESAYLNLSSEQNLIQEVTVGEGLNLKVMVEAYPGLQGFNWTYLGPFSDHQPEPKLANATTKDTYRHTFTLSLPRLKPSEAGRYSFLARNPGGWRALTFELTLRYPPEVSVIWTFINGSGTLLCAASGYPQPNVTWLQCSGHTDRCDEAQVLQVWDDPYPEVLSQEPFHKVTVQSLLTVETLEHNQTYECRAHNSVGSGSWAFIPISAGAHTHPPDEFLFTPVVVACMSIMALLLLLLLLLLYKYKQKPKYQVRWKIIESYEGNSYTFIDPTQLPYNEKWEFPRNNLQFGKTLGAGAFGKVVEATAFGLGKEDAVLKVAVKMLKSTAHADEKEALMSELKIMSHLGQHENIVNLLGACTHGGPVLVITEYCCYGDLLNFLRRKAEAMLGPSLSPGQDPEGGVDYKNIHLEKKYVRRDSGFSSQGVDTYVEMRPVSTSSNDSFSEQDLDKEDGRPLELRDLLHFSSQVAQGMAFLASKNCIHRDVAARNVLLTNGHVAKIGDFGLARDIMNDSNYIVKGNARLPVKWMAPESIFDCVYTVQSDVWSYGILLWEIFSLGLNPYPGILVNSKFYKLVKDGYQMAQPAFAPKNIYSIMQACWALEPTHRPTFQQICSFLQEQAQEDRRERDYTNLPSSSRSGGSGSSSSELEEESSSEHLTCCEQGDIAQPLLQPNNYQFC", "assay": "Inhibition of wild-type human partial length autoinhibited CSF1R (Y538 to S939 residues) expressed in HEK293 cells assessed as residual activity at 1000 nM after 30 mins by Kinomescan method relative to control", "assay_type": "cell-based"}, "[9]": {"target": "Serine/threonine-protein kinase D3 (Homo sapiens) (UniProt O94806)", "assay": "Inhibition of wild-type human partial length PRKD3 (S543 to E863 residues) expressed in Escherichia coli BL21 assessed as residual activity at 1000 nM after 30 mins by Kinomescan method relative to control"}, "[10]": {"target": "Hepatocyte growth factor receptor (Homo sapiens) (UniProt P08581)", "sequence (P08581 whole entry, the tested form may be a part)": "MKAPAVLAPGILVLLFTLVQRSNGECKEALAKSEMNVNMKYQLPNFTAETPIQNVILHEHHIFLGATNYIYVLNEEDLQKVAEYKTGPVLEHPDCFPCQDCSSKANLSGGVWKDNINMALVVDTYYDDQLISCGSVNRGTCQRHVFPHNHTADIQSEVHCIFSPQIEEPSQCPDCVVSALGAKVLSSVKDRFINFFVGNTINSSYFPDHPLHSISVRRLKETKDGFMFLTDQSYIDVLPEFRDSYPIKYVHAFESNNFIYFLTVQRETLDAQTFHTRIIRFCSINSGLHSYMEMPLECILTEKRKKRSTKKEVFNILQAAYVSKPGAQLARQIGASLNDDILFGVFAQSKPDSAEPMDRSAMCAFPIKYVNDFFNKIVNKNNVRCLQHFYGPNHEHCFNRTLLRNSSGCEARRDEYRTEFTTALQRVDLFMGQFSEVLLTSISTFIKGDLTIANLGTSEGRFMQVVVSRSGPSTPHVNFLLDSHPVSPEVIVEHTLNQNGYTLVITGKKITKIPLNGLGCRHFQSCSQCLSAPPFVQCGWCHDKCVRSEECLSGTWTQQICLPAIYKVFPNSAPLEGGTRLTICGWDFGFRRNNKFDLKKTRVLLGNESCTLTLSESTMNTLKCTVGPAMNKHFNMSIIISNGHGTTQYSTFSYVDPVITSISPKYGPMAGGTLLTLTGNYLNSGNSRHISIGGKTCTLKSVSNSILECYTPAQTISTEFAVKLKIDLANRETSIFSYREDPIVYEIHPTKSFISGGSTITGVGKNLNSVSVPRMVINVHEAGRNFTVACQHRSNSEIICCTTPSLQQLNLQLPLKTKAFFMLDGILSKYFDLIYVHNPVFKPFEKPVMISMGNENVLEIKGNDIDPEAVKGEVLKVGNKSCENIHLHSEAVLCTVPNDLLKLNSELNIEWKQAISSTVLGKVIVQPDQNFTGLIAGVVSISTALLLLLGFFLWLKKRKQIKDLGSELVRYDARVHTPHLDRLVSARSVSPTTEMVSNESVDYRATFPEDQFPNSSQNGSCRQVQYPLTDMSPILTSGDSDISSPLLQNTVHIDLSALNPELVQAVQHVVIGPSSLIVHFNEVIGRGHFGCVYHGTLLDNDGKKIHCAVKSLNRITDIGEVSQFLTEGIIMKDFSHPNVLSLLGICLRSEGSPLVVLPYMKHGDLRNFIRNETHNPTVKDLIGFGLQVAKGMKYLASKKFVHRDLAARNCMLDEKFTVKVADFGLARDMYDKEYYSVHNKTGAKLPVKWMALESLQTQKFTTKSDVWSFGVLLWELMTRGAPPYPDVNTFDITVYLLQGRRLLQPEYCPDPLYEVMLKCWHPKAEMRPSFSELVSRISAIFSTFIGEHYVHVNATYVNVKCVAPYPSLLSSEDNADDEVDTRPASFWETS", "assay": "Inhibition of wild-type human partial length MET (D1010 to S1367 residues) expressed in Escherichia coli BL21 assessed as residual activity at 1000 nM after 30 mins by Kinomescan method relative to control"}, "[11]": {"target": "Serine/threonine-protein kinase WNK3 (Homo sapiens) (UniProt Q9BYP7)", "assay": "Inhibition of wild-type human partial length WNK3 (M1 to D434 residues) expressed in HEK293 cells assessed as residual activity at 1000 nM after 30 mins by Kinomescan method relative to control", "assay_type": "cell-based"}, "[12]": {"target": "Rho-associated protein kinase 2 (Homo sapiens) (UniProt O75116)", "assay": "Inhibition of wild-type human partial length ROCK2 (M1 to T431 residues) expressed in HEK293 cells assessed as residual activity at 1000 nM after 30 mins by Kinomescan method relative to control", "assay_type": "cell-based"}, "[13]": {"target": "Tyrosine-protein kinase TXK (Homo sapiens) (UniProt P42681)", "assay": "Inhibition of wild-type human partial length TXK (L238 to W527 residues) expressed in Escherichia coli BL21 assessed as residual activity at 1000 nM after 30 mins by Kinomescan method relative to control"}, "[14]": {"target": "Tyrosine-protein kinase FRK (Homo sapiens) (UniProt P42685)", "assay": "Inhibition of wild-type human partial length FRK (A215 to F503 residues) expressed in Escherichia coli BL21 assessed as residual activity at 1000 nM after 30 mins by Kinomescan method relative to control"}, "[15]": {"target": "Serine/threonine-protein kinase Nek5 (Homo sapiens) (UniProt Q6P3R8)", "assay": "Inhibition of wild-type human partial length NEK5 (M1 to M279 residues) expressed in Escherichia coli BL21 assessed as residual activity at 1000 nM after 30 mins by Kinomescan method relative to control"}, "[16]": {"target": "Inhibitor of nuclear factor kappa-B kinase subunit epsilon (Homo sapiens) (UniProt Q14164)", "sequence (Q14164 whole entry, the tested form may be a part)": "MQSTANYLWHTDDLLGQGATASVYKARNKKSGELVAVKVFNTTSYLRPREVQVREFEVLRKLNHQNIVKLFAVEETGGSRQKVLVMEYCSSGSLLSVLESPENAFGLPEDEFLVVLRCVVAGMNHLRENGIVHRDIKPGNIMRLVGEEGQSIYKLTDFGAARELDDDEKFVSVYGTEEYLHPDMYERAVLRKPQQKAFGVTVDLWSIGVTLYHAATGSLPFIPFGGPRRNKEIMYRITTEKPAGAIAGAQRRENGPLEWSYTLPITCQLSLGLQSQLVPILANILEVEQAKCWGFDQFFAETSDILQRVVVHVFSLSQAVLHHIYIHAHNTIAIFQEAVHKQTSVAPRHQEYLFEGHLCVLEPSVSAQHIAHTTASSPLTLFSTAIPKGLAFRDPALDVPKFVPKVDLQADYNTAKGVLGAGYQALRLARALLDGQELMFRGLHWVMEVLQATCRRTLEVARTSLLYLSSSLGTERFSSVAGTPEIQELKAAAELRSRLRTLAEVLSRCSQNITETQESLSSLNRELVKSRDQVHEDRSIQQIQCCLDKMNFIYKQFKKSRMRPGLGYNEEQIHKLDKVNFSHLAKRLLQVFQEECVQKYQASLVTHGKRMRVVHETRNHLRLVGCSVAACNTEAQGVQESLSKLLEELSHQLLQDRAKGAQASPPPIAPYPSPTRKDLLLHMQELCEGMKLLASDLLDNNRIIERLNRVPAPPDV", "assay": "Inhibition of wild-type human full length IKK-epsilon (M1 to V716 residues) expressed in HEK293 cells assessed as residual activity at 1000 nM after 30 mins by Kinomescan method relative to control", "assay_type": "cell-based", "procedure,_shortened": "as §2"}, "[17]": {"target": "MAP kinase-interacting serine/threonine-protein kinase 1 (Homo sapiens) (UniProt Q9BUB5)", "assay": "Inhibition of wild-type human full length MKNK1 (M1 to L424 residues) expressed in HEK293 cells assessed as residual activity at 1000 nM after 30 mins by Kinomescan method relative to control", "assay_type": "cell-based", "procedure,_shortened": "as §2"}, "[18]": {"target": "Cyclin-dependent kinase-like 1 (Homo sapiens) (UniProt Q00532)", "sequence (Q00532 whole entry, the tested form may be a part)": "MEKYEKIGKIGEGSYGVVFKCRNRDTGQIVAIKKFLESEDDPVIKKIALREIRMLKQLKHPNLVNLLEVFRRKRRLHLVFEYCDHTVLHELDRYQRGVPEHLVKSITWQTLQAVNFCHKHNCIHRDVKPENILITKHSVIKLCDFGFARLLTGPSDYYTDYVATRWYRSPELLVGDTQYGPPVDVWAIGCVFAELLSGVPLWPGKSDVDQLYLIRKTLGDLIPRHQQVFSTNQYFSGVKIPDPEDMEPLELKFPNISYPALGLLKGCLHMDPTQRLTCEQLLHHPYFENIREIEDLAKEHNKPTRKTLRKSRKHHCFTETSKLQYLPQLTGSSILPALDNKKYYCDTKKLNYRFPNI", "assay": "Inhibition of wild-type human full length CDKL1 (M1 to I358 residues) expressed in HEK293 cells assessed as residual activity at 1000 nM after 30 mins by Kinomescan method relative to control", "assay_type": "cell-based", "procedure,_shortened": "as §1"}, "[19]": {"target": "Calcium/calmodulin-dependent protein kinase type II subunit delta (Homo sapiens) (UniProt Q13557)", "assay": "Inhibition of wild-type human partial length CAMK2D (M1 to E329 residues) expressed in Escherichia coli BL21 assessed as residual activity at 1000 nM after 30 mins by Kinomescan method relative to control"}, "[20]": {"target": "Serine/threonine-protein kinase N1 (Homo sapiens) (UniProt Q16512)", "assay": "Inhibition of wild-type human partial length PKN1 (E598 to C948 residues) expressed in Escherichia coli BL21 assessed as residual activity at 1000 nM after 30 mins by Kinomescan method relative to control"}, "[21]": {"target": "Tyrosine-protein kinase ZAP-70 (Homo sapiens) (UniProt P43403)", "assay": "Inhibition of wild-type human partial length ZAP70 (D20 to G299 residues) expressed in HEK293 cells assessed as residual activity at 1000 nM after 30 mins by Kinomescan method relative to control", "assay_type": "cell-based"}, "[22]": {"target": "Insulin-like growth factor 1 receptor (Homo sapiens) (UniProt P08069)", "assay": "Inhibition of wild-type human partial length IGF1R (L972 to D1294 residues) expressed in Escherichia coli BL21 assessed as residual activity at 1000 nM after 30 mins by Kinomescan method relative to control"}},
  "data": [
    {"molecule": "COc1cc(OC)c(Cl)c(N2Cc3cnc(Nc4ccc(F)cc4)nc3N(C3CCN(C(=O)/C=C/CN(C)C)CC3)C2=O)c1Cl", "values": [
      {"measurement": "Activity", "setting": "[1]", "value": 100, "unit": "%"},
      {"measurement": "Activity", "setting": "[2]", "value": 100, "unit": "%"},
      {"measurement": "Activity", "setting": "[3]", "value": 100, "unit": "%"},
      {"measurement": "Activity", "setting": "[4]", "value": 99, "unit": "%"},
      {"measurement": "Activity", "setting": "[5]", "value": 100, "unit": "%"},
      {"measurement": "Activity", "setting": "[6]", "value": 94, "unit": "%"},
      {"measurement": "Activity", "setting": "[7]", "value": 100, "unit": "%"},
      {"measurement": "Activity", "setting": "[8]", "value": 74, "unit": "%"},
      {"measurement": "Activity", "setting": "[9]", "value": 100, "unit": "%"},
      {"measurement": "Activity", "setting": "[10]", "value": 96, "unit": "%"},
      {"measurement": "Activity", "setting": "[11]", "value": 86, "unit": "%"},
      {"measurement": "Activity", "setting": "[12]", "value": 100, "unit": "%"},
      {"measurement": "Activity", "setting": "[13]", "value": 99, "unit": "%"},
      {"measurement": "Activity", "setting": "[14]", "value": 59, "unit": "%"},
      {"measurement": "Activity", "setting": "[15]", "value": 14, "unit": "%"},
      {"measurement": "Activity", "setting": "[16]", "value": 100, "unit": "%"},
      {"measurement": "Activity", "setting": "[17]", "value": 88, "unit": "%"},
      {"measurement": "Activity", "setting": "[18]", "value": 96, "unit": "%"},
      {"measurement": "Activity", "setting": "[19]", "value": 100, "unit": "%"},
      {"measurement": "Activity", "setting": "[20]", "value": 92, "unit": "%"},
      {"measurement": "Activity", "setting": "[21]", "value": 85, "unit": "%"},
      {"measurement": "Activity", "setting": "[22]", "value": 83, "unit": "%"}
    ]}
  ]
}
